From PubChem BioAssay
TAAR1 ag = human TAAR1 agonism. Q96RJ0. CHO RD-HGA16 TAAR1, Fluo-8 calcium fluorescence; vehicle wells 0%, saturating PEA agonist 100%. activation, % at 3 µM. actives 0.99% (n = 360,000). AID 624467;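 active = activation above the mean activation of all test compounds in the run plus 3 SD, cut at about 38% in these data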
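Repeats: no replicates (n 1) | Material: CHO-derived RD-HGA16 cells with stable Gα16 and human TAAR1 | Technique: Kinetic Fluo-8 calcium fluorescence | Schedule: 17-24 h seeding, 75 min 37 °C dye, 30 min RT | Evaluation: % activation from peak over basal fluorescence ratio, DMSO-to-PEA scaled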
M1 ag = human M1 muscarinic receptor agonism | P11229 | CHO-K1 hM1, Fluo-8 calcium fluorescence, agonist mode; 0% DMSO, 100% acetylcholine EC100 | activation, % at 3 µM | actives 0.33% (n = 360,000) | AID 588814;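 active = activation above the run's mean compound activation plus 3 SD, cut at about 16% in these data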;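 also: peak over basal fluorescence ratio within a 140 s kinetic read after compound addition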
CHRM1 antagonist = human CHRM1 antagonism; CHO-K1 hM1, Fluo-8 calcium fluorescence, ACh EC80 antagonist; inhibition, % at 3 µM; actives 1.3% (n = 360,000);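 active = percent inhibition above its own plate's cutoff, namely the mean of that plate's compound wells plus 3 SD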;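 also: peak over basal fluorescence ratio during 140 s after agonist addition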
m5-HT2A agonist = agonists of mouse serotonin 5-HT2A receptor (HTR2A) | P35363 | CHO-K1 mHTR2A beta-arrestin complementation, luminescence; percent of 30 µM serotonin response | activation, % at 7.6 µM | AID 624169 | actives 0.66% (n = 360,000);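 active = activation above a run cutoff, the mean activation of all tested compounds plus 3 SD, cut at about 14% in these data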
Target sequence (P35363 whole entry, looked up): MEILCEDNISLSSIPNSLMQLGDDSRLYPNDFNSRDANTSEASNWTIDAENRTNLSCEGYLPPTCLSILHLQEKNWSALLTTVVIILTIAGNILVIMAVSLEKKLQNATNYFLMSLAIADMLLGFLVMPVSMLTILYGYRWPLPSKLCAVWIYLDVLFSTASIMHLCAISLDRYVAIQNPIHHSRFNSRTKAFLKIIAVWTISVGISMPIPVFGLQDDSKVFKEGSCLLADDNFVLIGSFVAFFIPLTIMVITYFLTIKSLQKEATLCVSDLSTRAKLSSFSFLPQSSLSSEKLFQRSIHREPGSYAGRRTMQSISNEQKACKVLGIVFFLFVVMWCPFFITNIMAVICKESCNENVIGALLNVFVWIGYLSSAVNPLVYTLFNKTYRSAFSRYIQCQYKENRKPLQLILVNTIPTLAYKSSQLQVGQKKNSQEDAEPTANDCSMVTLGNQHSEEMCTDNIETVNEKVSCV
CHRM1 PAM = potentiates human M1 receptor response to acetylcholine; actives 0.088% (n = 360,000); P11229; CHO-K1 hM1, Fluo-8 calcium fluorescence, ACh EC20; 0% = ACh EC20, 100% = maximal ACh; AID 588819; activation, % at 3 µM; in the data active = activation above about 19%, passing the limit was not always enough
TAAR1 antagonist = antagonists of human TAAR1. Q96RJ0. CHO RD-HGA16 TAAR1, Fluo-8 calcium fluorescence, antagonist. actives 1.5% (n = 360,000). inhibition, % at 3 µM;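 active = inhibition above a per-plate cutoff, the mean inhibition of test compounds on that plate plus 3 SD, cut at about 49% in these data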
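Test system: hTAAR1-expressing CHO RD-HGA16 cells, Gα16-coupled; Probe or stimulus: EC80 β-phenethylamine stimulus; Compound dosing: single nominal final test compound concentration of 3 µM; Timing: 140 s kinetic read after compound, 140 s after agonist; Signal: Fluo-8 calcium-sensitive fluorescence; Measure: % inhibition of agonist calcium response; Controls: DMSO and EC80 PEA controls.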
OPRM1 ag = activates human mu opioid receptor in HTR2A counterscreen; AID 624380; U2OS OPRM1 beta-arrestin PathHunter, luminescence; DMSO 0%, DAMGO 9.3 µM 100%; actives 5.3% (n = 2,300); shares compounds with m5-HT2A agonist; activation, % at 9.3 µM;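 active = mean activation above the mean of DMSO-only wells plus 3 SD, cut at about 0.5% in these data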
HTR2A ag conf = confirmation of mouse HTR2A serotonin receptor agonists | shares compounds with m5-HT2A agonist | CHO-K1 PathHunter beta-arrestin recruitment, luminescence; DMSO 0%, 30 µM serotonin 100% | activation, % at 7.6 µM | actives 19% (n = 2,300);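 active = mean activation across triplicates above the hit threshold derived in the original primary screen, cut at about 15% in these data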
Each line names hits and unclear results; the compound was inactive in the other large screens (follow-up assays come after a bar, where shown). This is a sample that favours compounds with a hit; in the whole collection about 3.9% have one here.

CC(=O)Nc1ccc(/C(C)=N/Nc2nc(N3CCOCC3)nc(N3CCOCC3)n2)cc1	none
CCc1ccccc1-n1nnnc1SCC(=O)Nc1cc(C)on1	m5-HT2A agonist 15 | OPRM1 ag inactive | HTR2A ag conf inactive
CCCNC(=O)C1(C)CCCN(C(=O)c2ccccc2F)C1 (stereo unspecified)	m5-HT2A agonist 17 | OPRM1 ag inactive | HTR2A ag conf inactive
COCCNCC(=O)N1CCCCCC1	m5-HT2A agonist 16.6 | OPRM1 ag inactive | HTR2A ag conf inactive
NC(=O)[C@@H]1CCCN1C(=O)[C@@H](Cc1ccccc1)NC(=O)[C@H]1O[C@@H](n2ccc(=O)[nH]c2=O)[C@H](O)[C@@H]1O	none (no result: M1 ag, CHRM1 antagonist, m5-HT2A agonist, CHRM1 PAM)
CN(C)S(=O)(=O)Nc1ccc(Cc2ccncc2)cc1	none
O=C(c1cn(-c2ccccc2)nc1-c1cccs1)N1CCN(c2ccccc2)CC1	none (no result: TAAR1 ag, TAAR1 antagonist)
Cc1c(C(=O)N(Cc2ccccc2)C2CCS(=O)(=O)C2)oc2ccccc12 (stereo unspecified)	none
COc1ccc(-c2n[nH]c(C)c2-c2ccc(Cl)cc2)c(O)c1OC	CHRM1 antagonist 35, m5-HT2A agonist 22, TAAR1 antagonist 54 | OPRM1 ag inactive | HTR2A ag conf inactive
CCCCn1nnnc1C(c1cc2ccccc2o1)N1CCN(C(=O)OCC)CC1 (stereo unspecified)	m5-HT2A agonist 17 (no result: M1 ag, CHRM1 antagonist, CHRM1 PAM) | OPRM1 ag inactive | HTR2A ag conf inactive
Cc1ccc(C)c(C(=O)CCC(=O)Nc2cccnc2)c1	m5-HT2A agonist 15.1 | OPRM1 ag inactive | HTR2A ag conf inactive
Cc1nn(-c2ccccc2)c(N2CCCC2)c1/C=N/NC(=O)c1cc(-c2ccccn2)nc2ccccc12	m5-HT2A agonist 15 | OPRM1 ag inactive | HTR2A ag conf inactive
O=C(CSc1nnc(Cc2cc(=O)[nH]c(=O)[nH]2)n1-c1ccccc1)N1CCCc2ccccc21	m5-HT2A agonist 16 | OPRM1 ag inactive | HTR2A ag conf inactive
O=C(/C=C/c1cccc(Cl)c1)NCc1ccncc1	none
Cc1cc(N(CN2CCCC2=O)C(=O)c2ccccc2)no1	m5-HT2A agonist 19 | OPRM1 ag inactive | HTR2A ag conf inactive
CCOC(=O)Cn1nc(NC(=O)COc2ccc(F)cc2)cc1C	none
Cc1ccc(NC(=O)C2CCCN2S(=O)(=O)c2ccc(-c3ccc(=O)[nH]n3)s2)c(C)c1 (stereo unspecified)	none
COc1ccc(-c2nc3c(c(SCC(=O)N4CCOCC4)n2)COC(C)(C)C3)cc1	none
COc1ccc(N2CCN(C(=O)c3cc(-c4cccs4)nc4ccccc34)CC2)cc1	none
Clc1ccccc1CN1CCN(c2ncccn2)CC1	m5-HT2A agonist 28 | OPRM1 ag inactive | HTR2A ag conf 98
CCc1ccc(OC(C)C(=O)N(Cc2ccco2)C2CCS(=O)(=O)C2)cc1 (stereo unspecified)	m5-HT2A agonist 23 | OPRM1 ag inactive | HTR2A ag conf inactive
O=C(NCCCNC(=O)c1ccccc1F)c1ccco1	none
FC(F)(F)c1cccc(CN2CCCCCC2)c1	none
Cc1ccc(C(=O)N=c2sccn2C)cc1C	m5-HT2A agonist 18 | OPRM1 ag inactive | HTR2A ag conf inactive
Cc1cc(C)c2cc(CN(CCN3CCCC3)C(=O)Nc3ccc(F)cc3)c(=O)[nH]c2c1	m5-HT2A agonist 20.1 | OPRM1 ag inactive | HTR2A ag conf inactive
Cc1ccc(S(=O)(=O)N(C)C[C@H]2OCc3cnnn3CCCC(=O)N([C@@H](C)CO)C[C@H]2C)cc1	none
CCCS(=O)(=O)NC(=O)C1(C)CCN(C(=O)c2cc(F)cc(F)c2)C1 (stereo unspecified)	m5-HT2A agonist 15 | OPRM1 ag inactive | HTR2A ag conf inactive
CC(=O)N1CCC(C(=O)OCc2ccccc2F)(c2ccccc2)CC1	none
CCc1ccccc1NC(=O)c1ccccc1N1C(=O)C2C3C=CC(C3)C2C1=O (stereo unspecified)	m5-HT2A agonist 16 | OPRM1 ag inactive | HTR2A ag conf inactive
CC1CCCN(C2(O)C(=O)Nc3ccc([N+](=O)[O-])cc32)C1 (stereo unspecified)	m5-HT2A agonist 17 | OPRM1 ag inactive | HTR2A ag conf inactive
CCOc1ccc(C(=O)Nc2ccc(NC(=O)c3ccccc3)cc2)cc1Br	m5-HT2A agonist 25.4 | OPRM1 ag inactive | HTR2A ag conf inactive
CC1CC(C)CN(C(=O)c2ccc3nc[nH]c3c2)C1 (stereo unspecified)	m5-HT2A agonist 15.8 | OPRM1 ag inactive | HTR2A ag conf inactive
Nc1ncnc2c1ncn2[C@@H]1O[C@H](CO)[C@@H](O)[C@H]1O	m5-HT2A agonist 28 | OPRM1 ag inactive | HTR2A ag conf inactive
CCC1(CC)NC(=O)N(CC(=O)OCC(=O)Nc2ccccc2OC(F)F)C1=O	none
COC(=O)CN1C(c2ccc(Cl)cc2)=Nc2ccc(Cl)cc2C1c1ccccc1 (stereo unspecified)	m5-HT2A agonist 15 | OPRM1 ag inactive | HTR2A ag conf inactive
CCCn1c(N)c(C(=O)CSc2nnc(-c3cccs3)n2C2CC2)c(=O)[nH]c1=O	m5-HT2A agonist 28 | OPRM1 ag inactive | HTR2A ag conf 47
Cc1cc2cc(CCNC(=O)CCc3ccccc3)c(=O)[nH]c2cc1C	m5-HT2A agonist 22 | OPRM1 ag inactive | HTR2A ag conf inactive
CC(=O)N1N=C(c2c(-c3ccccc3)c3cc(Br)ccc3[nH]c2=O)CC1c1ccco1 (stereo unspecified)	m5-HT2A agonist 24 | OPRM1 ag inactive | HTR2A ag conf 30
CCN(C(=O)CSc1n[nH]c(N)n1)C1CCCCC1	m5-HT2A agonist 16.8 | OPRM1 ag inactive | HTR2A ag conf inactive
CCCOc1ccc(S(=O)(=O)Nc2ccccn2)c2ccccc12	none
CCC(Cc1ccccc1)NC(=O)CCc1ccccc1 (stereo unspecified)	none
Nc1nc(CN2CCN(c3ccccc3)CC2)nc(N2CCCc3ccccc32)n1	m5-HT2A agonist 28 | OPRM1 ag inactive | HTR2A ag conf 71
Oc1ccccc1CNc1cnc2ccccc2c1	none
